{"source": "ChEMBL document CHEMBL1123397", "about": "“Antiarrhythmic activity of 17 beta-aminoestratrienes. Comparison of 3-ols and 3-acetates with the corresponding 3-(3-amino-2-hydroxypropyl) ethers” (1986)", "key": {"[1]": {"species": "Cavia porcellus", "experiment": "Compound was tested for antiarrhythmic activity expressed as action potential height (AP) in guinea pig atria at 1(ug/mL) concentration", "assay_type": "functional, Heart", "summary_of_the_method": "(§1)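 Guinea pig left atria pinned in a recording chamber, superfused with carbogen-gassed Krebs solution at 35 ± 0.5 °C and electrically stimulated. Transmembrane action potentials were recorded with conventional microelectrodes, giving RMP, AP height, APD50, APD90 and maximum rate of depolarization. Values are mean ± SEM from n cells across five preparations.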"}, "[2]": {"species": "Cavia porcellus", "experiment": "Compound was tested for antiarrhythmic activity expressed as action potential height (AP) in guinea pig atria at 2(ug/mL) concentration", "assay_type": "functional, Heart", "summary_of_the_method": "as §1"}, "[3]": {"species": "Cavia porcellus", "experiment": "Compound was tested for antiarrhythmic activity (time taken to reach 50% repolarization) in guinea pig atria at 1(ug/mL) concentration", "assay_type": "functional, Heart", "summary_of_the_method": "as §1"}, "[4]": {"species": "Cavia porcellus", "experiment": "Compound was tested for antiarrhythmic activity (time taken to reach 50% repolarization) in guinea pig atria at 2(ug/mL) concentration", "assay_type": "functional, Heart", "summary_of_the_method": "as §1"}, "[5]": {"species": "Cavia porcellus", "experiment": "Compound was tested for antiarrhythmic activity (time taken to reach 50% repolarization) in guinea pig atria at 4(ug/mL) concentration", "assay_type": "functional, Heart", "summary_of_the_method": "as §1"}, "[6]": {"species": "Cavia porcellus", "experiment": "Compound was tested for antiarrhythmic activity (time taken to reach 90% repolarization) in guinea pig atria at 1(ug/mL) concentration", "assay_type": "functional, Heart", "summary_of_the_method": "as §1"}, "[7]": {"species": "Cavia porcellus", "experiment": "Compound was tested for antiarrhythmic activity (time taken to reach 90% repolarization) in guinea pig atria at 2(ug/mL) concentration", "assay_type": "functional, Heart", "summary_of_the_method": "as §1"}, "[8]": {"species": "Cavia porcellus", "experiment": "Compound was tested for antiarrhythmic activity (time taken to reach 90% repolarization) in guinea pig atria at 4(ug/mL) concentration", "assay_type": "functional, Heart", "summary_of_the_method": "as §1"}, "[9]": {"species": "Cavia porcellus", "experiment": "Compound was tested for antiarrhythmic activity expressed as action potential height (AP) in guinea pig atria at 4(ug/mL) concentration", "assay_type": "functional, Heart", "summary_of_the_method": "as §1"}, "[10]": {"species": "Cavia porcellus", "experiment": "Compound was tested for antiarrhythmic activity (maximum rate of phase 0 depolarization- MRD) in guinea pig atria at 1(ug/mL) concentration", "assay_type": "functional, Heart", "summary_of_the_method": "as §1"}, "[11]": {"species": "Cavia porcellus", "experiment": "Compound was tested for antiarrhythmic activity (maximum rate of phase 0 depolarization- MRD) in guinea pig atria at 2(ug/mL) concentration", "assay_type": "functional, Heart", "summary_of_the_method": "as §1"}, "[12]": {"species": "Cavia porcellus", "experiment": "Compound was tested for antiarrhythmic activity (maximum rate of phase 0 depolarization- MRD) in guinea pig atria at 4(ug/mL) concentration", "assay_type": "functional, Heart", "summary_of_the_method": "as §1"}, "[13]": {"species": "Cavia porcellus", "experiment": "Compound was tested for antiarrhythmic activity expressed as resting membrane potential (RMP) in guinea pig atria at 1(ug/mL) concentration", "assay_type": "functional", "conditions": "Heart", "summary_of_the_method": "as §1"}, "[14]": {"species": "Cavia porcellus", "experiment": "Compound was tested for antiarrhythmic activity expressed as resting membrane potential (RMP) in guinea pig atria at 2(ug/mL) concentration", "assay_type": "functional", "conditions": "Heart", "summary_of_the_method": "as §1"}, "[15]": {"species": "Cavia porcellus", "experiment": "Compound was tested for antiarrhythmic activity expressed as resting membrane potential (RMP) in guinea pig atria at 4(ug/mL) concentration", "assay_type": "functional", "conditions": "Heart", "summary_of_the_method": "as §1"}, "[16]": {"species": "Cavia porcellus", "experiment": "Concentration required to reduce maximum following frequencu (MFF) of isolated guinea pig atria by 25%", "assay_type": "functional", "summary_of_the_method": "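Guinea pig left atria in an organ bath of Krebs solution at 35 °C, gassed with carbogen, electrically driven, isometric contractions recorded. Drugs added cumulatively; maximum following frequency determined 6 min after each concentration. Concentration reducing MFF by 25% (EC25) calculated from six preparations.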"}, "[17]": {"species": "Mus musculus", "experiment": "ED 50 value against aconitine-induced arrhythmias in mice", "assay_type": "functional", "summary_of_the_method": "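Anaesthetised mice were given test compound intraperitoneally, then aconitine intravenously to induce arrhythmia. At least three doses were tested in separate groups (n = 6-10). ED50 is the dose raising the arrhythmogenic aconitine dose 50% above the control requirement.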"}, "[18]": {"test_system": "Rattus norvegicus", "experiment": "Effect dose of compound that antagonized arrhythmias evoked by coronary artery ligation in the rat was measured at 0.05 mg/kg dose", "assay_type": "functional", "summary_of_the_method": "(§2)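 Male Wistar rats, anaesthetised and artificially ventilated, with left thoracotomy; silk suture under main left coronary artery. After stabilization, test drug or vehicle i.v.; 14 min later isoprenaline 10 μg/kg; 1 min after that the ligature was tightened and VF incidence recorded over 30 min. Carotid pressure and lead II ECG monitored continuously. 7-12 animals per group.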"}, "[19]": {"test_system": "Rattus norvegicus", "experiment": "Compound was tested for antagonism of Ventricular Fibrilloflutter (VF) evoked by coronary artery ligation in the rat measured at 0.05 mg/kg dose", "assay_type": "functional, Heart", "summary_of_the_method": "as §2"}, "[20]": {"test_system": "Rattus norvegicus", "experiment": "Compound was tested for antagonism of Ventricular Fibrilloflutter (VF) evoked by coronary artery ligation in the rat measured at 0.1 mg/kg dose", "assay_type": "functional, Heart", "summary_of_the_method": "as §2"}, "[21]": {"test_system": "Rattus norvegicus", "experiment": "Compound was tested for antagonism of Ventricular Fibrilloflutter (VF) evoked by coronary artery ligation in the rat measured at 0.02 mg/kg dose", "assay_type": "functional, Heart", "summary_of_the_method": "as §2"}, "[22]": {"test_system": "Rattus norvegicus", "experiment": "Effective dose that antagonized arrhythmias evoked by coronary artery ligation in the rat was measured at 5 mg/kg dose", "assay_type": "functional"}, "[23]": {"test_system": "Rattus norvegicus", "experiment": "Effect on heart rate after isoprenaline induced tachycardia in the anesthetized rat at 5 mg/kg dose", "assay_type": "functional", "summary_of_the_method": "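Same ligation protocol in anaesthetised male Wistar rats. Heart rate was taken from the lead II ECG at three points: just before i.v. drug or vehicle, 14 min after it (just before isoprenaline 10 μg/kg), and 1 min after isoprenaline. Pre vs post rates and isoprenaline responses vs controls were compared by Student's t test. Mean ± SEM of 7-12 observations.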"}, "[24]": {"test_system": "Rattus norvegicus", "experiment": "Effect on heart rate before isoprenaline induced tachycardia in the anesthetized rat at 5 mg/kg dose", "assay_type": "functional", "summary_of_the_method": "(§3)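 Test drug or vehicle was given i.v., and isoprenaline (10 µg/kg) 14 min later. Heart rate was read from the lead II ECG just before drug, at 14 min (pre-isoprenaline) and 1 min after isoprenaline. Compared by Student's t test; 7–12 animals per group; mean ± SEM.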"}, "[25]": {"test_system": "Rattus norvegicus", "experiment": "Effect on heart rate on 1 min post isoprenaline induced tachycardia in the anesthetized rat at 5.0 mg/kg dose.", "assay_type": "functional", "summary_of_the_method": "as §3"}, "[26]": {"test_system": "Rattus norvegicus", "experiment": "Compound was tested for antagonism of Ventricular Fibrilloflutter (VF) evoked by coronary artery ligation in the rat measured at 10 mg/kg dose", "assay_type": "functional, Heart", "summary_of_the_method": "as §2"}, "[27]": {"test_system": "Rattus norvegicus", "experiment": "Antagonism of Ventricular Fibrilloflutter (VF) evoked by coronary artery ligation in the rat measured at 2 mg/kg dose", "assay_type": "functional, Heart", "summary_of_the_method": "as §2"}, "[28]": {"test_system": "Rattus norvegicus", "experiment": "Compound was tested for antagonism of Ventricular Fibrilloflutter (VF) evoked by coronary artery ligation in the rat measured at 5 mg/kg dose", "assay_type": "functional, Heart", "summary_of_the_method": "as §2"}, "[29]": {"test_system": "Rattus norvegicus", "experiment": "Mean change in heart rate recorded 14 min after the administration of compound.", "assay_type": "functional", "summary_of_the_method": "as §3"}, "[30]": {"species": "Rattus norvegicus", "experiment": "Maximum increase in heart rate evoked by isoprenaline.", "assay_type": "functional", "summary_of_the_method": "as §3"}}, "data": [{"smiles": "CNC1[C@H](O)C[C@H]2[C@@H]3CCc4cc(O)ccc4[C@H]3CC[C@]12C", "note": "(stereo not given in full)", "values": [{"measurement": "AP", "setting": "[1]", "result": 85.8, "unit": "mV"}, {"measurement": "AP", "setting": "[2]", "result": 86.3, "unit": "mV"}, {"measurement": "APD50", "setting": "[3]", "result": 49.2, "unit": "ms"}, {"measurement": "APD50", "setting": "[4]", "result": 45.5, "unit": "ms"}, {"measurement": "APD50", "setting": "[5]", "result": 44.5, "unit": "ms"}, {"measurement": "APD90", "setting": "[6]", "result": 83.6, "unit": "ms"}, {"measurement": "APD90", "setting": "[7]", "result": 80.2, "unit": "ms"}, {"measurement": "APD90", "setting": "[8]", "result": 80.6, "unit": "ms"}, {"measurement": "AP", "setting": "[9]", "result": 81.5, "unit": "mV"}, {"measurement": "MRD", "setting": "[10]", "result": 98.4, "unit": "V s-1"}, {"measurement": "MRD", "setting": "[11]", "result": 86.5, "unit": "V s-1"}, {"measurement": "MRD", "setting": "[12]", "result": 62.4, "unit": "V s-1"}, {"measurement": "RMP", "setting": "[13]", "result": 72.8, "unit": "mV"}, {"measurement": "RMP", "setting": "[14]", "result": 75.8, "unit": "mV"}, {"measurement": "RMP", "setting": "[15]", "result": 72.1, "unit": "mV"}, {"measurement": "EC25", "setting": "[16]", "result": 1.67, "unit": "µg/mL"}, {"measurement": "ED50", "setting": "[17]", "result": 5.9, "unit": "mg/kg"}, {"measurement": "ED50", "setting": "[18]", "result": 0.04, "unit": "mg/kg"}, {"measurement": "VF", "setting": "[19]", "result": 33, "unit": "%"}, {"measurement": "VF", "setting": "[20]", "result": 17, "unit": "%"}, {"measurement": "VF", "setting": "[21]", "result": 83, "unit": "%"}]}, {"smiles": "CC(=O)Nc1ccc(OCC(O)CNC(C)C)cc1", "note": "(stereo not given) [PRACTOLOL]", "values": [{"measurement": "ED50", "setting": "[22]", "result": 5.6, "unit": "mg/kg"}, {"measurement": "Heart rate", "setting": "[23]", "result": 351, "unit": "beats min-1"}, {"measurement": "Heart rate", "setting": "[24]", "result": 459, "unit": "beats min-1"}, {"measurement": "Heart rate", "setting": "[25]", "result": 377, "unit": "beats min-1"}, {"measurement": "VF", "setting": "[26]", "result": 29, "unit": "%"}, {"measurement": "VF", "setting": "[27]", "result": 80, "unit": "%"}, {"measurement": "VF", "setting": "[28]", "result": 43, "unit": "%"}, {"measurement": "Change", "setting": "[29]", "result": -23.5, "unit": "%"}, {"measurement": "Increase", "setting": "[30]", "result": 7.4, "unit": "%"}]}]}
